One data set has as its target Gamma-secretase. Put plainly: Inhibition of gamma-secretase (unknown origin) expressed in HEK293 cells cotransfected with Notch1-VP16-GAL4 fusion and Gal4 luciferase reporter plasmid incubated for 24 hrs by luciferase reporter gene assay luminescence assay. The data set is classed as cell-based, Homo sapiens. In general terms: Reporter assays use an easily measured gene product as a stand-in for the process of interest.

In another data set the target is Beta-secretase 1 (Homo sapiens, UniProt P56817). Put plainly: Inhibition of human BACE1 (46 to 435 residues) expressed in baculovirus infected insect cells using Ac-C(PT14)EVNLDAEWK-NH2 as substrate preincubated for 1 hr followed by substrate addition and measured after 1 hr by fluorescence based assay.
For another data set, the target named is Cathepsin D (Homo sapiens, UniProt P07339). Put plainly: Inhibition of human cathepsin D (1 to 412 residues) expressed in baculovirus infected insect cells using R-C(PT14)-KPILFFRLGWR-OH as substrate preincubated for 1 hr followed by substrate addition and measured after 1 hr by fluorescence based assay.
Another data set addresses T1, Beta-secretase 2 (Homo sapiens, UniProt Q9Y5Z0).
T1 sequence (Q9Y5Z0 whole entry): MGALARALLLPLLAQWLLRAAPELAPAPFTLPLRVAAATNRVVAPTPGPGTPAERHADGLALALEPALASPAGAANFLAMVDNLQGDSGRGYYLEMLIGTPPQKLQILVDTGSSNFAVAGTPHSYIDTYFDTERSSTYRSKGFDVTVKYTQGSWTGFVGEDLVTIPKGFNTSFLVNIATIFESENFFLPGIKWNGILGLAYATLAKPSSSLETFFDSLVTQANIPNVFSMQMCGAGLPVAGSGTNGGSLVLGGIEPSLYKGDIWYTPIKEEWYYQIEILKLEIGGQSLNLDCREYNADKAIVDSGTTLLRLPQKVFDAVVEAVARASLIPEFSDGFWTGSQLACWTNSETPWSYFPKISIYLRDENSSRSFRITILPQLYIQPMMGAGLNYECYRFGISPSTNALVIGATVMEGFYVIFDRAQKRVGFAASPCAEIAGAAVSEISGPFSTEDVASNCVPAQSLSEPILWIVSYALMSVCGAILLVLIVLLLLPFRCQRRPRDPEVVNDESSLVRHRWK
Kind of data set: Inhibition of human BACE2 (63 to 466 residues) expressed in baculovirus infected insect cells using Ac-C(PT14)EVNLDAEWK-NH2 as substrate preincubated for 1 hr followed by substrate addition and measured after 1 hr by fluorescence based assay.

The next data set addresses T2, Cathepsin E (Homo sapiens, UniProt P14091).
T2 sequence (P14091 whole entry): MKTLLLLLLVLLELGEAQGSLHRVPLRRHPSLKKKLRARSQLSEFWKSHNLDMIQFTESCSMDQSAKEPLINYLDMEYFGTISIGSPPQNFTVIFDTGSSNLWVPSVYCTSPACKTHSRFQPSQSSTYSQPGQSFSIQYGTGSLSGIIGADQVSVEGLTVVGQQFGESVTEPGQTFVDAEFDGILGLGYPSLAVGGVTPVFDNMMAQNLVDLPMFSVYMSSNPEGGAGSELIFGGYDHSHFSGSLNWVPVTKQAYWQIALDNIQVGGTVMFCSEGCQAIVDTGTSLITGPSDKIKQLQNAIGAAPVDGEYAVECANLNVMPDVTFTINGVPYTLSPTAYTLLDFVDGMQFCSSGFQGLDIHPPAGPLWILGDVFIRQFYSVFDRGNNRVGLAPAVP
Put plainly: Inhibition of human cathepsin E isoform 1 (19 to 401 residues) expressed in Escherichia coli using R-C(PT14)KPILFFRLGWR-OH as substrate preincubated for 1 hr followed by substrate addition and measured after 1 hr by fluorescence based assay.

The nature of data set [1]: Equilibrium solubility of the compound in DMSO solution at pH 6.8 by saturation shake flask method. The data set is classed as physicochemical. Put shortly:
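Equilibrium solubility by saturation shake-flask at pH 6.8, starting from DMSO solution.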

Another data set deals with T3, Renin (Homo sapiens, UniProt P00797).
T3 sequence (P00797 whole entry): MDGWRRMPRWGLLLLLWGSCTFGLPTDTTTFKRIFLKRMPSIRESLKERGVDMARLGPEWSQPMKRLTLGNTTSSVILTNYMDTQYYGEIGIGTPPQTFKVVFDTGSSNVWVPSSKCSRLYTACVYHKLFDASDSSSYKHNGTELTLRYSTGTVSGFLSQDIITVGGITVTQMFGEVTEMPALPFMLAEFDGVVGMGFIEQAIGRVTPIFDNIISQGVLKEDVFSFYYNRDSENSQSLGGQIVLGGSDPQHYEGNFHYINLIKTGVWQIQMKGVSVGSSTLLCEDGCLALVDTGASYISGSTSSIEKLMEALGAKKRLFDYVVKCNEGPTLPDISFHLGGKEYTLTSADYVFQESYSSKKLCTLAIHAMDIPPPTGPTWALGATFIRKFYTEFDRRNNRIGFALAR
Kind of data set: Inhibition of human renin (67 to 406 residues) expressed in CHO cells using KHPWHLVIHT-C(PT14)-K as substrate preincubated for 1 hr followed by substrate addition and measured after 1 hr by fluorescence based assay.

Another data set deals with Mus musculus. Put plainly: In vivo inhibition of SPPL2a in mouse assessed as increase in CD74/p8 NTF accumulation in splenocytes lysates at 100 mg/kg, po administered as single dose and measured after 4 hrs post-dosing by western blot analysis. As to conditions: Lysate. (A western blot detects proteins with antibodies after separation by electrophoresis.)
For data set [2], the target named is T4, Signal peptide peptidase-like 2A (Homo sapiens, UniProt Q8TCT8).
T4 sequence (Q8TCT8 whole entry): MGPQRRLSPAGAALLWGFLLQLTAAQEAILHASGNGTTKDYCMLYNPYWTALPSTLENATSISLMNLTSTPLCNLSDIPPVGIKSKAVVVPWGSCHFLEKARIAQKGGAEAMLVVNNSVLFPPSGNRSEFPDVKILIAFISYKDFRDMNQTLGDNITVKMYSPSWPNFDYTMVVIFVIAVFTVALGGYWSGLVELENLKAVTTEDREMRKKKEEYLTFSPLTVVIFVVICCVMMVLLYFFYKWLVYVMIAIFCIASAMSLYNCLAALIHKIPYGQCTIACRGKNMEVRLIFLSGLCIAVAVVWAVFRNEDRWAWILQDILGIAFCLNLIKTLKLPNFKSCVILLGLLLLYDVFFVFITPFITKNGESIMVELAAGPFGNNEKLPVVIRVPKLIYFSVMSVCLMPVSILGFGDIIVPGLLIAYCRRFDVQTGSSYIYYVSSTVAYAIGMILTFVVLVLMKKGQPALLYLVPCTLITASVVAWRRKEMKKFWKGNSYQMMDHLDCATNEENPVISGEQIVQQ
Put plainly: Inhibition of human SPPL2a expressed in HEK293 cells cotransfected with Gal4 luciferase reporter plasmid and VP16-TNFalpha(1-76)-NTF incubated for 24 hrs by luciferase reporter gene assay based luminescence assay. The data set is classed as cell-based.

A short description of data set [3]: Lipophilicity, logD of the compound in octanol-buffer at pH 7.4 by shake-flask equilibrium based LC/MS/MS analysis. It counts as physicochemical. In outline: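 log D determined at pH 7.4 by rapid-throughput octanol/buffer 96-well shake-flask equilibration, with LC/MS/MS quantification.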

Data on 15 compounds can be found in ChEMBL document CHEMBL4665664, “Discovery of Orally Active Hydroxyethylamine Based SPPL2a Inhibitors” (ACS Med Chem Lett, 2019).

Structures are written as SMILES. Converted amounts (≈) assume the structure as drawn. The source made the active and inactive calls. No cut-off for these calls is given here.

Chain of Cathepsin D (P07339 65-162 limits assumed): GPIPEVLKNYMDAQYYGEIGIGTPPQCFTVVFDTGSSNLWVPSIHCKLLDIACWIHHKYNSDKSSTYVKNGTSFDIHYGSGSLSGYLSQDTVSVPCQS
Chain of Cathepsin D (P07339 169-412 limits assumed): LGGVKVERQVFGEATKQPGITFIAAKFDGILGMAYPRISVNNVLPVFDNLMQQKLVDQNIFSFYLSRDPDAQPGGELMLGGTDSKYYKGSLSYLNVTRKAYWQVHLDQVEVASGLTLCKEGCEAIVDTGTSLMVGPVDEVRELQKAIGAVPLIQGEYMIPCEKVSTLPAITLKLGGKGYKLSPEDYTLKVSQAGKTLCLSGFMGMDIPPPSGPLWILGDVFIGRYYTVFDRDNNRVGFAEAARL
Chain of Beta-secretase 1 (P56817 whole entry, the tested form may be a part): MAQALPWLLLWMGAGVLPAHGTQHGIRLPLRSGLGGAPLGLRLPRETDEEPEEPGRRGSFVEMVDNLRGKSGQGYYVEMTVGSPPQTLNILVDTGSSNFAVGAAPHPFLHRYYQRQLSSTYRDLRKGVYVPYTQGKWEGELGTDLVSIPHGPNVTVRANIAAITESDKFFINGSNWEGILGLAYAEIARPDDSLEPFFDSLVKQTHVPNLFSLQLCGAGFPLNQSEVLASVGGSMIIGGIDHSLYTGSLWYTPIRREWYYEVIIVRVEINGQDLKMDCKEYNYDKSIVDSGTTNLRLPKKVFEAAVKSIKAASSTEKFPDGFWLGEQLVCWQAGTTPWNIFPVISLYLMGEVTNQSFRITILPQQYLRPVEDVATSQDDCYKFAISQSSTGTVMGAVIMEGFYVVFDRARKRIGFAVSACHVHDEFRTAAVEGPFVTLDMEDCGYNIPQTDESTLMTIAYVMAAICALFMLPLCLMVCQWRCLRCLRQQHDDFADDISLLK

Usually IC50 stands for the point on the concentration scale where inhibition reaches its midpoint. `CC(C)ON(C[C@H](O)[C@@H](N)c1ccccc1)S(=O)(=O)c1ccc(Cl)c(Cl)c1` showed an IC50 on Gamma-secretase of 5.9 µM.

As a reminder, the solubility is how much of the substance goes into solution per volume. Lower therefore signals little dissolved substance. Take `CC(C)CN(C[C@H](O)[C@@H](N)c1ccccc1)S(=O)(=O)c1ccc(Cl)c(Cl)c1`: the IC50 on Beta-secretase 1 is above 100 µM; against Gamma-secretase, 4.8 µM; against Cathepsin D, above 100 µM; against Beta-secretase 2, above 100 µM; at Cathepsin E, above 100 µM; against Renin, above 100 µM. The solubility in data set [1] stood at 34 µg/mL (≈ 78.8 µM).

`N[C@@H](c1ccccc1)[C@@H](O)CN(Cc1ccccc1)S(=O)(=O)c1ccc(Cl)c(Cl)c1` displayed an IC50 on Gamma-secretase of 3.4 µM.

On Gamma-secretase, `N[C@@H](c1ccccc1)[C@@H](O)CN(C1COC1)S(=O)(=O)c1ccc(Cl)c(Cl)c1` yielded an IC50 above 10 µM.

The compound `CC1(C)CCC(C)(C)c2cc(S(=O)(=O)N(C[C@H](O)[C@@H](N)c3ccccc3)C3CCC3)ccc21` came in with an IC50 on Gamma-secretase of 1.8 µM.

For the compound `N[C@@H](c1ccccc1)[C@@H](O)CN(C1CCC1)S(=O)(=O)c1ccc2scnc2c1`, the IC50 at Gamma-secretase was above 10 µM.

Compound `CC(C)(O)CN(C[C@H](O)[C@@H](N)c1ccccc1)S(=O)(=O)c1ccc(Cl)c(Cl)c1` came in with an IC50 at Gamma-secretase above 10 µM.

As to `N[C@@H](c1ccccc1)[C@@H](O)CN(C1CCCCCC1)S(=O)(=O)c1ccc(Cl)c(Cl)c1`, on Gamma-secretase, the IC50 came to 2.1 µM.

For the compound `C[C@H](NC(=O)[C@@H](O)c1cc(F)cc(F)c1)C(=O)N[C@@H]1C(=O)N(C)c2ccccc2-c2ccccc21`, the inhibition entry in the data set with Mus musculus is “Active”.

For the compound `CC1(N(C[C@H](O)[C@@H](N)c2ccccc2)S(=O)(=O)c2ccc(Cl)c(Cl)c2)CCC1`, the midpoint of inhibition on Gamma-secretase, the IC50, lay at 6.4 µM.

At Gamma-secretase, `CC(C)(C)c1ccc(S(=O)(=O)N(C[C@H](O)[C@@H](N)c2ccccc2)C2CCC2)cc1` had a 50% inhibitory concentration (IC50) of 3.7 µM.

As to `CC(C)(C)c1cccc(S(=O)(=O)N(C[C@H](O)[C@@H](N)c2ccccc2)C2CCC2)c1`, inhibition on Gamma-secretase was half-maximal at 3.7 µM (IC50).

What is called logD is the decadic logarithm of the distribution of all forms, ionised or not, between an organic phase and buffer at a given pH. In data set [2], `CC(C)CN(C[C@H](O)[C@@H](N)Cc1ccccc1)S(=O)(=O)c1ccc(Cl)c(Cl)c1` had a 50% inhibitory concentration (IC50) of 0.86 µM. In data set [1], this compound had a solubility below 2 µg/mL. In data set [3], this compound came in with a pH-dependent lipophilicity (logD) of 3.1.

As for `N[C@@H](c1ccccc1)[C@@H](O)CN(C1CCC1)S(=O)(=O)c1ccc(Cl)c(Cl)c1`, half-maximal inhibition at Gamma-secretase (IC50) was put at 5.1 µM.

`CC(C)CN(C[C@H](O)[C@H](Cc1ccccc1)NC(=O)OCc1ccccc1)S(=O)(=O)c1ccc(Cl)c(Cl)c1` gave an IC50 in data set [2] of 4.3 µM. In data set [1], this compound showed a solubility below 2 µg/mL. In [3], this compound registered a log distribution coefficient (logD) above 4.6.
